Measured values: ChEMBL document CHEMBL1143197, “Neural networks as valuable tools to differentiate between sesquiterpene lactones' inhibitory activity on serotonin release and on NF-kappaB” (J Med Chem, 2008)

Test system: Platelet
Assay: Inhibition of serotonin release in bovine platelets
Type: functional, cell-based
Conditions: Bos taurus
How it was run: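 Bovine platelets loaded with [14C]serotonin by incubating cattle venous blood, taken up by active transport. Platelet-rich plasma prepared at a standard platelet concentration by centrifugation and dilution, then preincubated with the sesquiterpene lactones. Adenosine diphosphate added to trigger aggregation and degranulation. Reaction stopped after 6 min with ice-cold acetylsalicylic acid. Released serotonin monitored and IC50 determined.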

| IC50 | SMILES |
| --- | --- |
| 278 µM | C=C1C(=O)O[C@@H]2C/C(C=O)=C/CC/C(C)=C/[C@@H](O)[C@H]12 [SCHKUHRIOLIDE] |
| 3.03 µM | C=C1C(=O)O[C@@H]2C3O[C@]3(C)CC/C=C(\C)CC[C@@H]12 (some centres undefined) |
| 5.3 µM | C=C1C(=O)O[C@H]2/C=C(\C)[C@@H](OC(C)=O)C/C=C(\C)C[C@@H](OC(=O)C(C)(O)C(C)OC(C)=O)[C@@H]12 (some centres undefined) [URSINIOLIDE B] |
| 3.52 µM | C=C1C(=O)O[C@@H]2/C=C(\CO)CC/C=C(\C)C[C@H](OC(=O)C(=C)[C@H](O)CO)[C@@H]12 [CNICIN] |
| 251 µM | C=C1C(=O)O[C@@H]2C[C@H](C)[C@@H]3[C@@H](O)CC(=O)[C@@]3(C)C[C@H]12 [BURRODIN] |
| > 400 µM | C/C1=C\CC[C@@]2(C)O[C@@H]2[C@H]2OC(=O)[C@@H](C)[C@@H]2CC1 [11BETA,13-DIHYDRO-PARTHENOLIDE] |
| 10.2 µM | C=C1C(=O)O[C@@H]2/C=C(\CO)CC/C=C(\C)C[C@H](O)[C@@H]12 [SALONITENOLIDE] |
| 22.2 µM | C=C1C(=O)O[C@H]2[C@H]1[C@@H](O)CC(=C)[C@@H]1CC(=O)[C@@H](C)[C@H]21 [GROSSHEIMIN] |
| 57.6 µM | C=C1C(=O)O[C@@H]2C[C@@]3(C)[C@H](O)CCC(=C)[C@@H]3C[C@H]12 [ASPERILIN] |
| 17.7 µM | C=C1C(=O)O[C@H]2[C@H]1[C@H](OC(=O)C1(C)OC1C)C[C@@]1(C)[C@H](O)C[C@H]3O[C@@]3(C)[C@H]21 (some centres undefined) |
| 361 µM | C[C@@H]1C[C@@H]2OC(=O)[C@]3(C)[C@H]2[C@@H](OC3(C)O)[C@]2(C)C(=O)C=C[C@@H]12 (some centres undefined) [TENULIN] |
| 6.06 µM | C=C1C(=O)O[C@H]2[C@H]1[C@@H](OC(=O)[C@](C)(O)CCl)CC(=C)[C@@H]1C[C@H](O)[C@](O)(CCl)[C@H]21 [CENTAUREPENSIN] |
| 121 µM | C=C1C(=O)O[C@@H]2/C=C(\C)CC[C@H]3O[C@]3(C)CC[C@@H]12 [1,10-EPOXYCOSTUNOLIDE] |
| 7.09 µM | C=C1C(=O)O[C@H]2[C@H]1[C@H](OC(=O)C1(C)OC1C)C[C@@]1(C)[C@H](O)CC=C(C)[C@H]21 (some centres undefined) |
| 73.4 µM | C=C1C(=O)O[C@H]2C[C@@H](C)[C@@H]3C[C@@H](O)[C@H](O)[C@@]3(C)[C@H](O)[C@H]12 [GEIGERININ] |
| 6.32 µM | C=C1C(=O)O[C@@H]2[C@H]3C(=C)[C@@H](O)C[C@H]3C(=C)C[C@H](OC(=O)[C@@]3(C)CO3)[C@@H]12 |
| > 516 µM | C=C1C(=O)O[C@@H]2C[C@@]3(C)CCCC(=C)[C@@H]3C[C@H]12 [ISOALANTOLACTONE] |
| > 454 µM | C=C1[C@@H](O)C[C@@H]2[C@H](OC(=O)[C@H]2C)[C@H]2[C@H](C)C(=O)C[C@@H]12 |
| 40.6 µM | C=C1C(=O)O[C@@H]2[C@H]3O[C@]3(C)CCC[C@H](C)CC[C@@H]12 |
| 249 µM | C=C1C(=O)O[C@@H]2[C@H]1CC[C@H](C)[C@]1(O)CCC(=O)[C@@]21C [CORONOPILIN] |
| > 416 µM | C=C1C(=O)O[C@@H]2C[C@@]3(C)C[C@@H](O)[C@H](O)C(=C)[C@@H]3C[C@H]12 [PULCHELLIN C] |
| 1.78 µM | C=C1C(=O)O[C@H]2/C=C(\C)[C@@H](OC(C)=O)C/C=C(\C)C[C@@H](OC(=O)C3(C)OC3C)[C@@H]12 (some centres undefined) [URSINIOLIDE A] |
| 44.1 µM | C=C1C(=O)O[C@@H]2[C@H]1CC[C@H](C)[C@]1(CCC(=O)O1)[C@@]2(C)O [PSILOSTACHYIN A] |
| 5.82 µM | C=C1C(=O)O[C@H]2[C@H]1[C@@H](OC(=O)/C(=C/CO)CO)C/C(C)=C/CC[C@@]1(C)O[C@H]21 [STIZOLICIN] |
| 84.9 µM | C=C1C(=O)O[C@@H]2[C@H]3C(C)=CC[C@@H](O)[C@]3(C)CC[C@@H]12 [SANTAMARIN] |

| IC50 | SMILES |
| --- | --- |
| 101 µM | C=C1C(=O)O[C@H]2C[C@H](C)[C@@H]3CC(=O)C(C)=C3C[C@H]12 [XERANTOLIDE] |
| 271 µM | C=C1CC[C@@H](O)[C@]2(C)CC[C@H]3C(=C)C(=O)O[C@@H]3[C@@H]12 [REYNOSIN] |
| 201 µM | C=C(C(=O)OC)[C@@H]1CC[C@@]2(C)CCC[C@@](C)(O)[C@@H]2C1 [VACHANIC ACID METHYLESTER] |
| 4.68 µM | C=C1C(=O)O[C@@H]2/C=C(\C)[C@@H]3O[C@@H]3/C=C(/C(=O)OC)[C@H](O)[C@@H](OC(=O)[C@]3(C)O[C@@H]3C)[C@@H]12 [MELAMPODIN A] |
| > 614 µM | C=C(C(=O)O)[C@@H]1CC[C@@]2(C)CCC[C@@](C)(O)[C@@H]2C1 [ILICIC ACID] |
| 20.9 µM | C=C(C)C(=O)O[C@@H]1C[C@@H](OC(C)=O)C(=O)CC[C@]2(C)O[C@H]2[C@@H]2OC(=O)C(COC(C)=O)=C21 [GLAUCOLIDE A] |
| > 135 µM | C=C1C(=O)O[C@H]2[C@H]1CC[C@@](C)(O)[C@]13O[C@H]1[C@H]1O[C@@]1(C)[C@H]23 [ARTECANIN] |
| > 488 µM | C=C1C[C@@H](O)[C@@H]2[C@H](OC(=O)[C@H]2C)[C@H]2[C@H](C)[C@@H](O)C[C@@H]12 |
| > 564 µM | C=C1C(=O)O[C@@H]2C[C@@]3(C)CCCC(=C)[C@]3(O)C[C@H]12 [TELEKIN] |
| > 210 µM | C=C1CC[C@@H](O)[C@]2(C)CC[C@@H]3[C@H](OC(=O)[C@H]3C)[C@@H]12 |
| 27 µM | C=C1C(=O)O[C@H]2CC(=C)[C@@H](O)CC/C(C)=C/[C@@H](O)[C@H]12 [TATRIDIN B] |
| 8.76 µM | C=C1C(=O)O[C@H]2[C@H]1[C@H](OC(=O)[C@@]1(C)O[C@H]1C)[C@@H](OC(C)=O)/C(C(=O)OC)=C\CC[C@@]1(C)O[C@H]21 [ENHYDRIN] |
| 6.66 µM | C=C1C(=O)O[C@@H]2C3=C(C)CC[C@@H](O)[C@]3(C)C[C@@H](OC(=O)C3(C)OC3C)[C@@H]12 (stereo partly drawn) [1BETA-HYDROXY-8BETA-EPOXYANGELOYLOXYARBUSCULIN B] |
| 5.77 µM | C=C1C(=O)O[C@@H]2/C=C(\CO)CC/C=C(\CO)C[C@H](OC(=O)C(C)C)[C@@H]12 [ALATOLIDE] |
| > 200 µM | CC1=CC[C@@H](O)[C@]2(C)CC[C@@H]3[C@H](OC(=O)[C@H]3C)[C@@H]12 |
| 3.52 µM | C=C1C(=O)O[C@@H]2/C=C(/CO)CC[C@H](OCC)C3=C[C@@H](OC3=O)[C@@H]12 [CINERENIN] |
| 60.1 µM | C=C1C(=O)O[C@H]2C[C@@H](C)[C@@H]3CCC(=O)[C@@]3(C)[C@H](O)[C@H]12 |
| 26.7 µM | C=C(C(=O)O[C@@H]1C[C@@]2(C)[C@H](O)CC=C(C)[C@@H]2[C@H]2OC(=O)C(=C)[C@@H]21)C(C)O (some centres undefined) |
| 9.24 µM | C=C1C(=O)O[C@H]2[C@H]1[C@@H](OC(=O)[C@]1(C)CO1)CC(=C)[C@@H]1C[C@H](O)[C@]3(CO3)[C@H]21 [REPIN] |
| 33.5 µM | C=C1C(=O)O[C@H]2C[C@H](C)[C@@H]3C(OC(C)=O)CC(OC(C)=O)[C@@]3(C)[C@@H](O)[C@H]12 (some centres undefined) [INUCHINENOLIDE C] |
| 2.04 µM | C=C1C(=O)O[C@@H]2/C=C(/COC(C)=O)CC[C@H](OCC)C3=C[C@@H](OC3=O)[C@@H]12 [CINERENIN ACETATE] |
| 9.52 µM | C=C1C(=O)O[C@H]2[C@H]1[C@H](OC(=O)C(C)(O)C(C)O)C[C@@]1(C)[C@H](O)CCC(=C)[C@H]21 (some centres undefined) |
| > 413 µM | C[C@@H]1C(=O)O[C@H]2[C@H]1CC[C@@]1(C)O[C@@H]1CC[C@@]1(C)O[C@H]21 |
| 8.88 µM | C=C1C(=O)O[C@@H]2[C@H]1[C@@H](OC(C)=O)C[C@H](C)[C@@H]1CCC(=O)[C@@]21C [CONFERTIFLORIN] |
| 10.1 µM | C=C1C(=O)O[C@H]2[C@H]1[C@H](OC(=O)C1(C)OC1C)C[C@@]1(C)[C@H](O)CCC(=C)[C@H]21 (some centres undefined) |

| SMILES | IC50 |
| --- | --- |
| C=C1C(=O)O[C@@H]2[C@H]1CC[C@H](C)[C@]1(O)C=CC(=O)[C@@]21C [PARTHENIN] | 129 µM |
| CC1=C2[C@H]3OC(=O)[C@@H](C)[C@@H]3CC[C@@]2(C)C=CC1=O [SANTONIN] | > 568 µM |
| C=C1C(=O)O[C@H]2C[C@@H](C)[C@@H]3C=CC(=O)[C@@]3(C)[C@H](OC(C)=O)[C@H]12 [LINIFOLIN A] | 11.4 µM |
| C=C1C(=O)O[C@@H]2C[C@@H](C)[C@@H]3C=CC(=O)[C@@]3(C)[C@@H](O)[C@H]12 [HELENALIN] | 4.28 µM |
